The source made the active and inactive calls. No cut-off for these calls is given here.
Columns and labels:
[1] = target: T1, Peroxisome proliferator-activated receptor alpha (Homo sapiens) (UniProt Q07869); assay: Agonist activity at human PPARalpha ligand binding domain expressed in COS-1 cells co-transfected with Gal4 at 10 uM by luciferase reporter gene assay relative to control; assay type: cell-based
T1 sequence (whole entry): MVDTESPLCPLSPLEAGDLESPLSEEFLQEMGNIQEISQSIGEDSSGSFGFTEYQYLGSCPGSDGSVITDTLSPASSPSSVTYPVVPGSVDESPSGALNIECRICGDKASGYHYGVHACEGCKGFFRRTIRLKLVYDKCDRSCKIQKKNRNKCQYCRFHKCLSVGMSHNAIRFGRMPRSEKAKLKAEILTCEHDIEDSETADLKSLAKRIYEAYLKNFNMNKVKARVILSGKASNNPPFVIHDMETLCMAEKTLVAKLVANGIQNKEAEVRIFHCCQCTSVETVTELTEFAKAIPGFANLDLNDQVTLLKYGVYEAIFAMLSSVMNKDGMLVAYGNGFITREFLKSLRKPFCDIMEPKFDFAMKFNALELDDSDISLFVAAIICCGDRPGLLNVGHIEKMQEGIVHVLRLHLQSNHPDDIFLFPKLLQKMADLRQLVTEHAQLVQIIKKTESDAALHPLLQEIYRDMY
How it was run: (§1)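 COS-1 cells were seeded at 5 × 10⁴ cells/well and grown about 24 h at 37 °C under 5% CO₂ in DMEM with 10% charcoal-treated FCS. They were lipofected with a GAL4–PPAR ligand-binding-domain fusion plasmid plus a GAL4-responsive luciferase reporter. Medium was replaced at 4 h with medium containing compound; no-drug controls received 0.1% DMSO final. Cells were lysed after 24 h and luciferase was read. Results are reported as fold induction and EC50.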

[2] = target: T2, Peroxisome proliferator-activated receptor alpha (Homo sapiens, UniProt Q07869); assay: Agonist activity at human PPARalpha ligand binding domain expressed in COS-1 cells co-transfected with Gal4 by luciferase reporter gene assay; assay type: cell-based; how it was run: as §1
T2 sequence (Q07869 whole entry): T1 sequence (whole entry)

[3] = target: T1, Peroxisome proliferator-activated receptor alpha (Homo sapiens); assay: Agonist activity at human PPARalpha ligand binding domain expressed in COS-1 cells co-transfected with Gal4 by luciferase reporter gene assay relative to fenofibric acid; assay type: cell-based
[4] = target: T3, Peroxisome proliferator-activated receptor gamma (Homo sapiens) (UniProt P37231); assay: Agonist activity at human PPARgamma ligand binding domain expressed in COS-1 cells co-transfected with Gal4 by luciferase reporter gene assay relative to pioglitazone; assay type: cell-based
T3 sequence (whole entry): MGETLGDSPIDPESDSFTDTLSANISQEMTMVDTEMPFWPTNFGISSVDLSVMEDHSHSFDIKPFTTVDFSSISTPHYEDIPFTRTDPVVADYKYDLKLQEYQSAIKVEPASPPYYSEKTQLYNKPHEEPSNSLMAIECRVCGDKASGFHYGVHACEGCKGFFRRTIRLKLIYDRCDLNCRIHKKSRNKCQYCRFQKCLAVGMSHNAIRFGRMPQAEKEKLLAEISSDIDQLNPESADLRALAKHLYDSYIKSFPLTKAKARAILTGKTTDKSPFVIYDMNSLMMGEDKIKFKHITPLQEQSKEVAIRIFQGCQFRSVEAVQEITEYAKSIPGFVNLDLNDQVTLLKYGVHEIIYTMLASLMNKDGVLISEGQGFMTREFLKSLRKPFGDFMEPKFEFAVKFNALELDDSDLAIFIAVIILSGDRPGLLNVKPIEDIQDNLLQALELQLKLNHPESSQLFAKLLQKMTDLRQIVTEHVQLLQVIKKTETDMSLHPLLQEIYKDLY

Homo sapiens = organism: Homo sapiens; assay: Selectivity ratio, ratio of EC50 for human PPARalpha ligand binding domain to EC50 for human PPARgamma ligand binding domain
[5] = target: T4, Peroxisome proliferator-activated receptor gamma (Homo sapiens, UniProt P37231); assay: Agonist activity at human PPARgamma ligand binding domain expressed in COS-1 cells co-transfected with Gal4 by luciferase reporter gene assay; assay type: cell-based
T4 sequence (P37231 whole entry): T3 sequence (whole entry)

Mus musculus [6] = assay: Antidiabetic activity in db/db mouse assessed as reduction of blood glucose level at 141 mg/kg administered with chow diet ad for 14 days; assay type: functional, organism-based; design: dose 141 mg/kg
How it was run: (§2)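 […] male db/db mice were randomised into four groups and dosed for 14 days through drug admixed in rodent chow; controls received plain chow. Blood glucose, body weight and food intake were monitored. Values are means of 6 animals/group, compared with vehicle by Dunnett's or Student's test.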

[7] = target: T5, Peroxisome proliferator-activated receptor alpha (Mus musculus) (UniProt P23204); assay: Agonist activity at mouse PPARalpha ligand binding domain expressed in COS-1 cells co-transfected with Gal4 by luciferase reporter gene assay relative to fenofibric acid; assay type: cell-based
T5 sequence (whole entry): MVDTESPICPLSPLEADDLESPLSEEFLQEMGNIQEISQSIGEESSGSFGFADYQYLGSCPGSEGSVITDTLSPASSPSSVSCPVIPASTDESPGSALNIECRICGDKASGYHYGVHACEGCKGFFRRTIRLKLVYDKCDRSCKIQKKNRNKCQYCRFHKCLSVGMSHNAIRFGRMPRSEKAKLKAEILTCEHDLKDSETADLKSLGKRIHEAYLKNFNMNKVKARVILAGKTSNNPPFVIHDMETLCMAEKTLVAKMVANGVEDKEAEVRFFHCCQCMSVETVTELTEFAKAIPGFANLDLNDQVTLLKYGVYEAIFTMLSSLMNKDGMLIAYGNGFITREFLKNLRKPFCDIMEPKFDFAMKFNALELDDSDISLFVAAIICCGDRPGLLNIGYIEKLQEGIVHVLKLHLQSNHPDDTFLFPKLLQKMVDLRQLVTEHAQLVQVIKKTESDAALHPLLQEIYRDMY

Mus musculus [8] = assay: Antidiabetic activity in db/db mouse assessed as reduction of blood glucose level at 41 mg/kg administered with chow diet ad for 14 days; assay type: functional, organism-based; design: dose 41 mg/kg; how it was run: as §2
Mus musculus [9] = assay: Toxicity in db/db mouse assessed as increase of body weight at 41 mg/kg administered with chow diet ad for 14 days; assay type: organism-based; design: dose 41 mg/kg; settings: in vivo, po, 336 h; how it was run: as §2
Mus musculus [10] = assay: Toxicity in db/db mouse assessed as effect on food intake at 41 mg/kg administered with chow diet ad for 14 days; assay type: organism-based; design: dose 41 mg/kg; settings: in vivo, po, 336 h; how it was run: as §2
[11] = Volume of distribution at steady state in rat at 1 mg/kg, iv; assay type: ADME, organism-based; design: dose 1 mg/kg, route intravenous; settings: in vivo, read-out: Vdss
How it was run: (§3)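 Single intravenous dose of the sodium salt given to rats. Plasma concentrations followed to derive AUC, half-life, plasma clearance and steady-state distribution volume.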

[12] = AUC in rat at 10 mg/kg, po; assay type: ADME, organism-based; design: dose 10 mg/kg, route oral; settings: plasma
How it was run: (§4)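 Single oral dose of the sodium salt given to rats. Plasma profile used to derive AUC, Cmax, Tmax and bioavailability.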

Mus musculus [13] = assay: Toxicity in db/db mouse assessed as increase of body weight at 15 mg/kg administered with chow diet ad for 14 days; assay type: organism-based; design: dose 15 mg/kg; settings: in vivo, po, 336 h; how it was run: as §2
Mus musculus [14] = assay: Toxicity in db/db mouse assessed as effect on food intake at 15 mg/kg administered with chow diet ad for 14 days; assay type: organism-based; design: dose 15 mg/kg; settings: in vivo, po, 336 h; how it was run: as §2
[15] = AUC in rat at 1 mg/kg, iv; assay type: ADME, organism-based; design: dose 1 mg/kg, route intravenous; settings: plasma; how it was run: as §3
Mus musculus [16] = assay: Toxicity in db/db mouse assessed as increase of body weight at 141 mg/kg administered with chow diet ad for 14 days; assay type: organism-based; design: dose 141 mg/kg; settings: in vivo, po, 336 h; how it was run: as §2
[17] = Clearance in rat at 1 mg/kg, iv; assay type: ADME, organism-based; design: dose 1 mg/kg, route intravenous; settings: in vivo; how it was run: as §3
Mus musculus [18] = assay: Toxicity in db/db mouse assessed as effect on food intake at 141 mg/kg administered with chow diet ad for 14 days; assay type: organism-based; design: dose 141 mg/kg; settings: in vivo, po, 336 h; how it was run: as §2
[19] = Half life in rat at 1 mg/kg, iv; assay type: ADME, organism-based; design: dose 1 mg/kg, route intravenous; settings: in vivo; how it was run: as §3
[20] = Oral bioavailability in rat at 10 mg/kg; assay type: ADME, organism-based; settings: in vivo; how it was run: as §4
[21] = Tmax in rat at 10 mg/kg, po; assay type: ADME, organism-based; design: dose 10 mg/kg, route oral; settings: in vivo; how it was run: as §4
[22] = Cmax in rat at 10 mg/kg, po; assay type: ADME, organism-based; design: dose 10 mg/kg, route oral; settings: in vivo; how it was run: as §4
[23] = target: T6, Peroxisome proliferator-activated receptor alpha (Mus musculus, UniProt P23204); assay: Agonist activity at mouse PPARalpha ligand binding domain expressed in COS-1 cells co-transfected with Gal4 by luciferase reporter gene assay; assay type: cell-based; how it was run: as §1
T6 sequence (P23204 whole entry): T5 sequence (whole entry)

Structure (SMILES): COc1ccc(C(=O)c2cccn2C/C=C/c2ccc(CC(=O)O)cc2)cc1
- fold change (FC) [1]: 0.8

Structure (SMILES): COc1cccc(C(=O)c2cccn2C/C=C/c2cccc(OCC(=O)O)c2)c1
- fold change (FC) [1]: 1.4

Structure (SMILES): COc1ccc(C(=O)c2cccn2C/C=C/c2ccccc2CC(=O)O)cc1
- fold change (FC) [1]: 1

Structure (SMILES): Cc1ccccc1C(=O)c1cccn1C/C=C/c1cccc(OCC(=O)O)c1
- fold change (FC) [1]: 1.1

Structure (SMILES): COc1ccccc1C(=O)c1cccn1C/C=C/c1cccc(OCC(=O)O)c1
- fold change (FC) [1]: 0.9

Structure (SMILES): CC(C)(Oc1ccc(C(=O)c2ccc(Cl)cc2)cc1)C(=O)O [FENOFIBRIC ACID]
- EC50 [2]: 12 µM
- fold change (FC) [1]: 5.6

Structure (SMILES): COc1ccc(C(=O)c2cccn2C/C=C/c2cccc(CC(=O)O)c2)cc1
- Emax [3]: 43%
- EC50 [2]: 21 µM
- Emax [4]: 37%
- Ratio EC50 (Homo sapiens): 11
- EC50 [5]: 2000 nM
- fold change (FC) [1]: 1.6

Structure (SMILES): Cc1ccc(C(=O)c2cccn2C/C=C/c2cccc(OCC(=O)O)c2)cc1 [listing 1 of 2 here]
- Emax [3]: 37%
- Activity (Mus musculus [6]): Active
- Emax [7]: 25%
- Emax [4]: 17%
- Ratio EC50 (Homo sapiens): 1.5
- fold change (FC) [1]: 5.2

Structure (SMILES): Cc1cccc(C(=O)c2cccn2C/C=C/c2cccc(OCC(=O)O)c2)c1
- fold change (FC) [1]: 1.9

Structure (SMILES): COc1ccc(C(=O)c2cccn2C/C=C/c2ccc(OCC(=O)O)cc2)cc1
- fold change (FC) [1]: 3.5

Structure (SMILES): CCc1ccc(CCOc2ccc(CC3SC(=O)NC3=O)cc2)nc1 (stereo unspecified) [PIOGLITAZONE]
- Activity (Mus musculus [8]): Active
- Activity (Mus musculus [9]): Toxic
- Activity (Mus musculus [10]): Toxic

Structure (SMILES): Cc1ccc(C(=O)c2cccn2C/C=C/c2cccc(OCC(=O)[O-])c2)cc1.[Na+]
- Vd [11]: 0.3 L/kg
- AUC [12]: 59000 ng·h/mL
- Activity (Mus musculus [13]): Non-toxic
- Activity (Mus musculus [14]): Non-toxic
- AUC [15]: 14000 ng·h/mL
- Activity (Mus musculus [16]): Non-toxic
- clearance [17]: 1.2 mL/min/kg
- Activity (Mus musculus [18]): Non-toxic
- half-life [19]: 192 min
- bioavailability [20]: 42%
- Tmax [21]: 4 h
- Cmax [22]: 4300 ng/mL

Structure (SMILES): COc1ccc(C(=O)c2cccn2C/C=C/c2ccccc2OCC(=O)O)cc1
- fold change (FC) [1]: 0.8

Structure (SMILES): COc1ccc(C(=O)c2cc(C)cn2C/C=C/c2ccc(Cl)cc2C(=O)NS(C)(=O)=O)cc1
- EC50 [2]: > 90 µM
- Emax [4]: 19%
- Ratio EC50 (Homo sapiens): > 7.5
- EC50 [5]: 12000 nM
- fold change (FC) [1]: 0.9

Structure (SMILES): COc1ccc(C(=O)c2cccn2C/C=C/c2cccc(OCC(=O)O)c2)cc1
- Emax [3]: 42%
- EC50 [2]: 3.7 µM
- Emax [4]: 16%
- Ratio EC50 (Homo sapiens): 1.9
- EC50 [5]: 1900 nM
- fold change (FC) [1]: 5.8

Structure (SMILES): Cc1ccc(C(=O)c2cccn2C/C=C/c2cccc(OCC(=O)O)c2)cc1 [listing 2 of 2 here]
- EC50 [23]: 4.9 µM
- EC50 [2]: 1.8 µM
- EC50 [5]: 1200 nM
